# B2AR ag – human beta-2 adrenergic receptor agonism by FAP; P07550; Am2.2-beta2AR cells, FAP receptor internalization, flow cytometry; response, % (no concentration beside the values); hit rate 0.43% among 340,000;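 active means response above a set limit, near 3 SD of response in nonfluorescent compounds, cut at about 42% in these data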
# XBP1 UPR activ – activators of adaptive arm of unfolded protein response (XBP1); CHO-XBP1 luciferase reporter, IRE1-XBP1 UPR activation, luminescence; percent of tunicamycin response, DMSO as zero; activation, % at 20 µM; hit rate 0.33% among 330,000; AID 463104;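 active means versus positive control, 20 µM dose yields 30% or more activation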;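 further: 100% = tunicamycin at 10 µg/mL and 0% = DMSO only wells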
#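 Material: CHO cell line with stable XBP1 luciferase reporter; schedule: 16-18 h cell attachment at 37 °C, then 6 h compound exposure; signal: glow luminescence from Steady-Glo reagent; medium: serum-containing F12 medium, 10% FBS; benchmarks: tunicamycin 10 µg/mL and vehicle-only wells; read-out: percent activation relative to tunicamycin reference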
# UPR CHOP act – activators of apoptotic arm of unfolded protein response (CHOP) | hit rate 0.34% among 330,000 | AID 449763 | CHO-CHOP luciferase reporter, UPR activation, luminescence; percent of tunicamycin response over DMSO baseline | activation, % at 10 µM;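 active means at 10 µM dose, activation of 40% or more, normalized to positive control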;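 further: 100% = tunicamycin at 10 µg/mL and 0% = DMSO alone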
#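 Test system: CHO-CHOP cells, stable luciferase reporter of PERK-eIF2a-CHOP signalling | Quantity: 500 CHO-CHOP cells per well | Buffer or medium: F12 plus 10% serum | Compound dosing: 10 µM single point, 0.5% DMSO | Schedule: 6 h compound treatment, 37 °C | Signal: Luciferase luminescence | Control set: Tunicamycin high control, DMSO low control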
# p-CIP stab down – p/CIP protein destabilization | hit rate 0.01% among 290,000 | decrease of EGFP signal, % at 10 µM | F442A p/CIP-EGFP cells, EGFP fluorescence, 16 h | Q05BA5;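 active means EGFP signal decrease of at least 30% at 10 µM or well 3 SD below plate mean, unless failing retest; inactive means the rest, including hits failing retest or dose response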
# Dynein cargo inh – dynein cargo transport inhibition. hit rate 0.47% among 220,000. z-score, hits read low. 3617.4 mouse cells, GR-EGFP nuclear translocation imaging; test concentration mostly 20 µM; stimulated with dexamethasone, 1 µM; active compounds read low. AID 1381;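 active means plate z-score of nuclear minus cytoplasmic receptor signal below a set negative limit, without overly bright fluorescence or cell loss, cut at about -3.5 in these data, passing the limit was not always enough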;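 further: z-score of nuclear minus cytoplasmic ring GR-EGFP intensity difference per well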
#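 Buffer or medium: Induction medium lacking tetracycline, stripped serum | Also added: Dexamethasone agonist, 1.0 µM final, for 30 min | Timing: 48 h induction, 1 h compound, 30 min dex at 37 °C | Detection: Formaldehyde fixation, Hoechst nuclear stain, 10x automated fluorescence imaging | Measure: Nuclear versus cytoplasmic GR-EGFP signal, averaged per well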
# CHOP inhibitor – blocks CHOP induction under ER stress | CHO-K1 CHOP-promoter luciferase, tunicamycin-induced, 15-18 h | inhibition, % at 10 µM | hit rate 3.8% among 220,000 | AID 2732;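 active means compounds that reduced the stress-induced luciferase reporter signal by more than about 70% of percent inhibition, limit read from the data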;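 further: 0% = tunicamycin plus vehicle and 100% = wells without tunicamycin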
# An asterisk follows results filed as active; / = no result given. The sample as a whole holds a higher share of hits than the screen did.
SMILES,B2AR ag,XBP1 UPR activ,UPR CHOP act,p-CIP stab down,Dynein cargo inh,CHOP inhibitor
O=C(c1cc2sccc2n1Cc1ccccc1)N1CCN(c2nc3ccccc3s2)CC1,5.2,-3.6,2.5,-17.9,-0.662,71.0*
COC(=O)Cc1[nH]n(-c2nc3ccccc3s2)c(=O)c1C(C)=Nc1ccc(Cl)cc1,-4.2,-6.5,-10.6,-6.6,1.15,83.0*
O=[N+]([O-])c1c(NCCO)cc(N2CCCCCC2)c2nonc12,3.4,-0.7,4.2,8.3,/,/
Cc1ccccc1CN1CCN(S(=O)(=O)c2ccc(F)cc2)CC1,0.0,0.1,-1.6,-3.0,-0.32,87.9*
Cc1ccc(CNCC(O)(c2ccc(F)cc2)c2ccc(F)cc2)cc1,30.1,-1.1,0.0,-8.5,/,85.6*
COc1cc(NC(=O)Cn2c(=O)n(-c3cccc(C)c3)c(=O)c3c(C)c(C)sc32)cc(OC)c1,2.9,8.4,0.3,-13.6,0.196,92.4*
COc1cc(OC)cc(C(=O)N[C@H](C(=O)OCC(N)=O)C(C)C)c1,2.8,-1.3,2.4,2.5,0.417,21.2
CCN(Cc1ccccc1)c1ccc(/C=N/N=C(N)N)cc1,62.6*,-2.2,-1.8,2.9,-2.87,77.4*
O=C(Nc1sc2c(c1C(=O)c1ccccc1)CCCC2)c1cccnc1,-21.3,4.3,0.0,-8.0,-0.293,61.4
O=C1C2C3C=CC(C4CC34)C2C(=O)N1Cc1ccccc1 (stereo unspecified),-3.2,0.1,-1.9,-6.4,-0.974,-4.5
CCOC(=O)CSc1nc2c([nH]c3ccccc32)c(=O)n1C,14.6,2.2,-1.4,7.6,0.36,76.1*
N#CC1=C(c2ccccc2)/C(=C/c2ccccc2)OC1=O,35.6,-16.9,-8.4,-1.7,-0.16,108.4*
Cc1conc1NC(c1cccs1)c1ccc2cccnc2c1O (stereo unspecified),/,1.4,4.4,13.7,2.41,/
CCOc1ccc(OCCSc2nnnn2C2CCCCC2)cc1,5.9,-0.8,-0.4,-6.5,-0.299,79.8*
CCC1C(=O)CC(c2ccccc2)NC1c1ccccc1 (stereo unspecified),-1.2,-0.3,-0.7,-2.0,0.301,18.4
O=C(CC(=O)c1ccccc1)Nc1cc(C(F)(F)F)ccc1Cl,-10.3,0.0,2.4,-10.6,0.464,8.2
O=[N+]([O-])/C=C/c1c(OCc2ccccc2)ccc2ccccc12,89.0*,-4.9,-0.3,-0.8,-0.616,110.3*
Cn1c2ccccc2c2ccc3c(c21)C(=O)C=CC3=O,75.8*,/,/,/,/,/
COCCn1c(SCC(=O)Nc2ccccc2)nc2c(oc3ccccc32)c1=O,-5.2,1.1,0.1,-4.9,-0.0552,4.0
Cc1ccc(-c2nnn(CC(=O)N(Cc3cccs3)C(C(=O)NC3CCCC3)c3ccco3)n2)o1 (stereo unspecified),-7.5,1.8,-1.3,-3.9,2.69,66.9
O=C(Nc1cc(Cl)ccc1O)c1snnc1-c1ccccc1,17.1,1.0,-0.1,-0.1,-0.481,82.1*
N#C/C(=C\Nc1ccc2cn[nH]c2c1)c1nc(-c2ccccc2)cs1,2.5,/,/,-11.9,1.26,-66.2
N#Cc1ccc(-c2cccnc2)nc1SCC(=O)Nc1sc2c(c1C#N)CCC2,12.8,9.6,0.3,-13.8,0.184,56.1
O=C(COC(=O)[C@H](Cc1c[nH]c2ccccc12)NC(=O)c1ccc(Cl)cc1)Nc1ccc2c(c1)OCO2,1.4,7.4,4.0,2.1,1.5,81.5*
CC(=O)c1ccc(NC(=O)COC(=O)C2CC3C=CC2C3)cc1 (stereo unspecified),-6.5,1.9,4.0,/,/,/
CSc1ncccc1C(=O)OCC(=O)Nc1cc(C(F)(F)F)ccc1N1CCOCC1,-2.5,5.0,-2.6,-4.6,0.54,71.0*
Cn1c(=O)n(Cc2ccccc2F)c2ccccc21,-12.2,1.3,-0.1,-16.4,-0.818,27.3
COc1ccc(Cn2c(-c3ccco3)nc3oc4cc(OC)ccc4c(=O)c3c2=O)cc1,-2.2,7.8,6.5,-0.1,-0.518,92.1*
COC(=O)c1sc(N2C(=O)c3oc4ccccc4c(=O)c3C2c2cccc(O)c2)nc1C (stereo unspecified),-17.5,-1.4,0.1,1.6,0.918,74.6*
